According to ChEMBL document CHEMBL3351691, “Steroidal alkaloids from the marine sponge Corticium niger that inhibit growth of human colon carcinoma cells” (2014):
Active and inactive are the calls of the source. No cut-off for these calls is given here.

Experiments:
COLO 205 = assay: Antiproliferative activity against human COLO205 cells assessed as growth inhibition after 48 hrs by XTT assay; type: functional, cell-based
Outline: (§1)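 Cells were seeded into 384-well plates (COLO205 at […] cells/well, KM12 at 2.5×10^5 cells/well) and preincubated for 24 h. DMSO samples were diluted 1:25 in medium, then given five 2:1 serial dilutions and tested in duplicate (0.4% final DMSO). Exposure was 48 h at 37 °C. XTT was then added, and formazan was read after 4 h at 450 nm against a 650 nm reference.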

HCT-15 = assay: Antiproliferative activity against human HCT15 cells assessed as growth inhibition after 48 hrs by XTT assay; type: functional, cell-based
SW-620 = assay: Antiproliferative activity against human SW620 cells assessed as growth inhibition after 48 hrs by XTT assay; type: functional, cell-based
HCC 2998 = assay: Antiproliferative activity against human HCC2998 cells assessed as growth inhibition after 48 hrs by XTT assay; type: functional, cell-based
HT-29 = assay: Antiproliferative activity against human HT-29 cells assessed as growth inhibition after 48 hrs by XTT assay; type: functional, cell-based
HCT-116 = assay: Antiproliferative activity against human HCT116 cells assessed as growth inhibition after 48 hrs by XTT assay; type: functional, cell-based
KM12 = assay: Antiproliferative activity against human KM12 cells assessed as growth inhibition after 48 hrs by XTT assay; type: functional, cell-based; outline: as §1
[1] = Antiproliferative activity against human NCI60 cells assessed as growth inhibition after 48 hrs by XTT assay; type: functional; conditions: NCI60, 48 h

| Compound | growth inhibition (GI) (COLO 205) | growth inhibition (GI) (HCT-15) | growth inhibition (GI) (SW-620) | growth inhibition (GI) (HCC 2998) | growth inhibition (GI) (HT-29) | growth inhibition (GI) (HCT-116) | growth inhibition (GI) (KM12) | GI50 [1] [µM] |
| --- | --- | --- | --- | --- | --- | --- | --- | --- |
| CC(C)C1CCN(C)C1C[C@@H](C)[C@H]1CC[C@H]2C3=CC[C@H]4[C@H](N)C=CC[C@]4(C)[C@H]3CC[C@]12C (stereo partly drawn) | Active | Active | Active | Active | Active | Active | Active |  |
| CC(=O)O[C@H]1[C@H](N)CC[C@]2(C)[C@H]3CC[C@]4(C)[C@@H]([C@H](C)CC5NCCC5=C(C)C)CC[C@H]4C3=CC[C@@H]12 (stereo partly drawn) | Active | Active | Active | Active | Active | Active | Active | 2.4 |
| CC(C)=C1CCNC1C[C@@H](C)[C@H]1CC[C@H]2C3=CC[C@H]4C[C@H](N)CC[C@]4(C)[C@H]3CC[C@]12C (stereo partly drawn) | Active | Active | Active | Active | Active | Active | Active | 11.5 |
